Apaf-1 inh: inhibitors of human Apaf-1 apoptosome, primary screen, biochemical, DEVD-Rh110 fluorescence, uHTS; Apoptotic protease-activating factor 1 (Homo sapiens), O14727; reconstituted apoptosome caspase-3 activity; inhibition, % at 20 µM; 330,000 tested, 0.71% active; active = inhibition of at least 40% at 20 µM;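 also: plate controls were DMSO wells for no effect and DEVD-CHO caspase inhibitor wells for full effect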
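Assay system: Apoptosome proteins | Medium: pH 7.5 Hepes buffer with CHAPS, BSA, DTT | Also added: Cytochrome c and DEVD-Rh110 substrate | Times: 30 min plus 50 min, RT | Detection: Rhodamine 110 fluorescence at Ex 480/Em 540 nm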
SENP6 block: SENP6 protease inhibitors, primary screen, biochemical, luminescence, uHTS; AID 2599, 2010; Recombinant SENP6 catalytic domain, aminoluciferin luminescence; 330,000 tested, 1.8% active; Sentrin-specific protease 6 (Homo sapiens), Q9GZR1; inhibition, % at 10 µM;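 active = inhibition above about 50% at the single tested dose, limit read from the data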;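 also: plate controls were DMSO wells with enzyme for no effect and DMSO wells lacking enzyme for full effect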
SENP1 inh: human SENP1 catalytic domain inhibitors, primary screen, biochemical, FRET, uHTS. Sentrin-specific protease 1 (Homo sapiens), Q9P0U3. recombinant SENP1 catalytic domain, CyPet-SUMO1-YPet FRET cleavage. inhibition, % at 10 µM. 360,000 tested, 0.21% active;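 active = inhibition at least 30% at 10 µM, raw YFP signal under a set limit, fluorescence ratio 0.5 to 1.5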;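 also: 0% = enzyme with DMSO and 100% = no enzyme wells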
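System: Recombinant human SENP1 catalytic domain, His6-tagged | Incubation: Enzyme reaction for 50 min at room temperature, dark | Medium: Tris pH 8 with BME, BSA, NP40 and catalase | Also added: 25 nM SUMO1 FRET substrate | Compound: 10 µM single point, 0.5% DMSO | Measured by: FRET fluorescence in CFP and YFP emission channels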
SENP8 block-1: human SENP8 protease inhibitors, primary screen, biochemical, fluorescence, Nedd8 protein substrate, uHTS. inhibition, % at 20 µM. 360,000 tested, 0.64% active. recombinant SENP8; in the data active = inhibition mostly above about 40%, no sharp cut-off; inactive = mostly below about 27%
Target sequence (Q96LD8 whole entry, looked up): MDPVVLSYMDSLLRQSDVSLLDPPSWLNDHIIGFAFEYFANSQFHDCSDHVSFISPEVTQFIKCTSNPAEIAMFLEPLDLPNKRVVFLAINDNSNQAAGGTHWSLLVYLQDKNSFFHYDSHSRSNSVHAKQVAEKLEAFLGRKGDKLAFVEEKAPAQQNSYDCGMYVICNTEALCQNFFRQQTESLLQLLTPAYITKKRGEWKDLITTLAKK
SENP7 block: SENP7 protease inhibitors, primary screen, biochemical, luminescence, uHTS | recombinant SENP7, Z-RLRGG-aminoluciferin luminescence, 40 min | inhibition, % at 5 µM | 330,000 tested, 1.5% active;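 active = inhibition above about 50% at the single test dose, limit read from the data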;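 also: plate controls were DMSO with enzyme for no effect and no enzyme buffer wells for full effect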
Target sequence (Q9BQF6 706-1050 limits assumed): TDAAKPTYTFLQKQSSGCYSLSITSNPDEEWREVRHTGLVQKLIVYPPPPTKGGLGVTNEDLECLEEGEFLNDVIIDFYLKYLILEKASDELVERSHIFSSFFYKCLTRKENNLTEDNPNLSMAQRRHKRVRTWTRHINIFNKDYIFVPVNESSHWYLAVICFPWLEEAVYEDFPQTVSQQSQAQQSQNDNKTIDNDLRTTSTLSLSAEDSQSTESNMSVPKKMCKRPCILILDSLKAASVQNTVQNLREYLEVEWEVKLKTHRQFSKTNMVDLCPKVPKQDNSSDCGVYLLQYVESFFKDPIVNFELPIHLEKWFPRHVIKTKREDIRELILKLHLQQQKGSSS
SENP8 block-2: SENP8 protease inhibitors, primary screen, biochemical, luminescence. purified SENP8, Z-RLRGG-aminoluciferin cleavage. 330,000 tested, 1.2% active. inhibition, % at 10 µM; in the data active = inhibition above about 50%
SENP8 confirm: SENP8 protease inhibitors, retest, confirmation, biochemical, luminescence, single concentration | shares compounds with SENP7 block | Recombinant SENP8, Z-RLRGG-aminoluciferin luminescence, 60 min | inhibition, % at 12.5 µM | AID 488912, 2010 | 6,200 tested, 40% active;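 active = mean inhibition across replicates above about 50%, limit read from the data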
SENP6 conf: SENP6 protease inhibitors, confirmation, biochemical, luminescence, single concentration; 6,200 tested, 58% active; recombinant SENP6, Z-RLRGG-aminoluciferin luminescence; shares compounds with SENP7 block; inhibition, % at 12.5 µM
SENP7 conf: SENP7 protease inhibitors, retest, confirmation, biochemical, luminescence, single concentration; 6,200 tested, 69% active; shares compounds with SENP7 block; recombinant SENP7, Z-RLRGG-aminoluciferin luminescence, 40 min; AID 488917, 2010; inhibition, % at 12.5 µM
Casp3 SENP sel: caspase-3 protease inhibitors, confirmation, selectivity assay for SENP inhibitor project, biochemical, single concentration; shares compounds with SENP7 block; purified caspase-3, Z-DEVD-aminoluciferin luminescence, 60 min; inhibition, % at 12.5 µM; 6,200 tested, 60% active; AID 488918, 2010;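 active = mean inhibition above about 50%, limit read from the data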;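 also: plate controls were enzyme with DMSO for no effect and wells without caspase-3 for full effect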
SENP luc ctr: interferes with luciferase luminescence in SENP counter-screen; shares compounds with SENP7 block; Pre-incubated SENP8/Z-RLRGG-aminoluciferin, luciferase luminescence interference; 6,200 tested, 39% active; inhibition, % at 12.5 µM;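 active = mean inhibition above about 50% when retested at one dose, limit read from the data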;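 also: plate controls were DMSO wells with completed reaction for no effect and substrate without enzyme for full effect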
Starred values were filed as active, the others as inactive. Compounds with a hit are over-represented: about 2.9% of the library has one in this group of screens.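 The calls were made as follows, unless noted: active = mean inhibition above about 50% in the one-dose retest (limit read from the data); inactive = the rest.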

Results for COc1ccc(C(=O)Nc2sc3c(c2C#N)CCN(C(C)=O)C3)cc1 ?
Apaf-1 inh: 23.4; SENP6 block: 78.9*; SENP1 inh: -27.7; SENP8 block-1: -362.2; SENP7 block: 6.2; SENP8 block-2: 4.3; SENP8 confirm: -21.2; SENP6 conf: -15.7; SENP7 conf: -5.0; Casp3 SENP sel: -7.1; SENP luc ctr: -4.0

Results for N#CCOc1ccccc1CNC[C@H]1O[C@@H](n2cnc3c(=O)[nH]c(N)nc32)[C@H](O)[C@@H]1O ?
SENP1 inh: -0.9; SENP8 block-1: 9.0

What do the screens show for `Nc1nc2ccc([N+](=O)[O-])cc2[nH]1`?
Apaf-1 inh: 7.4; SENP6 block: 1.8; SENP1 inh: 1.1; SENP8 block-1: 17.4; SENP7 block: 9.9; SENP8 block-2: 2.9

How did N/C(=N\OC(=O)c1ccccc1Cl)c1cccnc1 do in these assays?
Apaf-1 inh: 1.3; SENP6 block: 65.3*; SENP1 inh: 0.6; SENP8 block-1: 10.6; SENP7 block: 57.2*; SENP8 block-2: 41.3; SENP8 confirm: 56.0*; SENP6 conf: 53.5*; SENP7 conf: 81.7*; Casp3 SENP sel: 79.2*; SENP luc ctr: 64.2*

Results for Clc1ccccc1-c1nnc(-c2ccc3c(c2)OCO3)o1 ?
Apaf-1 inh: 12.3; SENP6 block: 92.2*; SENP1 inh: 3.6; SENP8 block-1: -399.4; SENP7 block: 89.7*; SENP8 block-2: 89.0*; SENP8 confirm: 63.9*; SENP6 conf: 93.8*; SENP7 conf: 95.1*; Casp3 SENP sel: 78.8*; SENP luc ctr: 59.3*

How did COc1cc(OC)cc(-c2cc3ccc(OC)cc3cn2)c1 do in these assays?
Apaf-1 inh: 11.3; SENP6 block: 99.3*; SENP1 inh: 0.2; SENP8 block-1: -304.4; SENP7 block: 100.3*; SENP8 block-2: 97.1*; SENP8 confirm: 99.7*; SENP6 conf: 100.7*; SENP7 conf: 103.5*; Casp3 SENP sel: 98.6*; SENP luc ctr: 98.4*

What do the screens show for `CCCCCCCCN1C(=O)[C@H](CC(=O)NCC23CC4CC(CC(C4)C2)C3)C[C@@]2(C(=O)OCC)CCC=C12`?
SENP1 inh: -0.7; SENP8 block-1: 26.0

Results for Cc1ccc(-c2cc(C(F)(F)F)c(C#N)c(=O)[nH]2)cc1 ?
Apaf-1 inh: 15.6; SENP6 block: 76.0*; SENP1 inh: -104.6; SENP8 block-1: -437.9; SENP7 block: 20.6; SENP8 block-2: 68.2*; SENP8 confirm: 64.6*; SENP6 conf: 66.2*; SENP7 conf: 57.2*; Casp3 SENP sel: 60.9*; SENP luc ctr: 48.9

How did CCc1nc2ccc(C(=O)NCC3CCCCC3)cn2c1N(CCC(C)C)CCN(C)C do in these assays?
SENP1 inh: -95.4; SENP8 block-1: -50.2

Results for Cc1cc(CN2CCN(CC(=O)Nc3cc(Cl)ccc3-n3cncn3)CC2)no1 ?
Apaf-1 inh: 2.4; SENP6 block: -9.6; SENP1 inh: -3.3; SENP8 block-1: -1.2; SENP7 block: 9.0; SENP8 block-2: -4.3

How did C[C@@H]1CN([C@H](C)CO)C(=O)c2cc(NC(=O)Cc3ccccc3)ccc2O[C@H]1CN(C)Cc1ccc(Oc2ccccc2)cc1 do in these assays?
Apaf-1 inh: 38.0; SENP6 block: 15.0; SENP1 inh: 0.4; SENP8 block-1: 4.1; SENP7 block: 12.3; SENP8 block-2: -0.6

Results for COc1ccc(/C=C/c2cc(C(=O)O)c3ccccc3n2)cc1 ?
Apaf-1 inh: -4.8; SENP6 block: -3.5; SENP1 inh: -38.7; SENP8 block-1: -437.7; SENP7 block: 54.6*; SENP8 block-2: 68.7*; SENP8 confirm: -23.8; SENP6 conf: -2.9; SENP7 conf: 2.4; Casp3 SENP sel: -3.2; SENP luc ctr: 7.0

Results for COc1cc(/C=N/O)ccc1OCc1ccc(C(=O)O)cc1 ?
Apaf-1 inh: 11.9; SENP6 block: 97.2*; SENP1 inh: -1.6; SENP8 block-1: 15.1; SENP7 block: 100.3*; SENP8 block-2: 96.0*; SENP8 confirm: 97.4*; SENP6 conf: 100.5*; SENP7 conf: 103.7*; Casp3 SENP sel: 97.9*; SENP luc ctr: 98.8*

What do the screens show for `O=C1CC(N2CCN(Cc3ccc4c(c3)OCO4)CC2)C(=O)N1c1ccccc1` (stereo unspecified)?
Apaf-1 inh: 3.9; SENP6 block: -1.9; SENP1 inh: 1.7; SENP8 block-1: 17.8; SENP7 block: 62.5*; SENP8 block-2: 5.1; SENP8 confirm: 6.1; SENP6 conf: 7.8; SENP7 conf: -7.8; Casp3 SENP sel: -2.6; SENP luc ctr: 0.1

What do the screens show for `Cc1cccnc1NC(=S)NC(=O)c1oc2ccccc2c1C`?
Apaf-1 inh: 5.1; SENP6 block: 78.9*; SENP1 inh: 2.7; SENP8 block-1: -155.4; SENP7 block: 7.8; SENP8 block-2: 17.9; SENP8 confirm: -6.4; SENP6 conf: -2.6; SENP7 conf: -5.9; Casp3 SENP sel: 4.1; SENP luc ctr: 4.7

Results for CSc1ccc(/C=C/C(=O)c2ccc(O)cc2)cc1 ?
Apaf-1 inh: 5.4; SENP6 block: 81.0*; SENP1 inh: -38.9; SENP8 block-1: -172.7; SENP7 block: 34.0; SENP8 block-2: 73.7*; SENP8 confirm: 68.7*; SENP6 conf: 63.8*; SENP7 conf: 41.6; Casp3 SENP sel: 23.4; SENP luc ctr: 49.6

How did CNC(CC(C)C)C(=O)NC1C(=O)NC(CC(N)=O)C(=O)NC2C(=O)NC3C(=O)NC(C(=O)NC(C(=O)O)c4cc(O)cc(O)c4-c4cc3ccc4O)C(O)c3ccc(c(Cl)c3)Oc3cc2cc(c3OC2OC(CO)C(O)C(O)C2OC2CC(C)(N)C(O)C(C)O2)Oc2ccc(cc2Cl)C1O (stereo unspecified) do in these assays?
SENP1 inh: -3.4; SENP8 block-1: 2.7
